Screening data from PubChem.
KCNK3 inh – human KCNK3 channel inhibition, primary screen | O14649 | CHO-KCNK3 thallium flux, FluxOR fluorescence; active compounds read low | B-score at 10 µM | actives 0.84% (n = 340,000);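 active = B-score under library mean minus 4 SD, starting fluorescence ratio at most library mean plus 5 SD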;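 also: more negative B-score means stronger inhibition of thallium flux through KCNK3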
KCNK9 inh – inhibitors of human KCNK9 two-pore domain potassium channel; HEK293 KCNK9, FluxOR thallium flux fluorescence; active compounds read low; B-score at 10 µM; actives 1.2% (n = 310,000);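 active = ratio B-score over 3 SD below the library mean, with starting fluorescence within 5 SD of its mean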;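 also: negative B-score means less thallium flux so channel inhibition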
KCNQ1 block – blocks the human KCNQ1 potassium channel. actives 1.3% (n = 310,000). B-score at 10 µM. P51787. CHO-K1 KCNQ1, FluxOR thallium flux fluorescence; active compounds read high;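 active = compounds whose thallium flux B-score, printed positive for inhibition, exceeds three library SD while starting fluorescence stays within three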;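 also: channel opened by potassium depolarization with thallium stimulus after 20 min compound exposure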
Kir21 inh – Kir2.1 (mouse) channel inhibition | actives 0.85% (n = 310,000) | B-score at 10 µM | HEK293-Kir2.1, FluxOR thallium flux fluorescence; active compounds read low | P35561;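 active = fluorescence ratio B-score at or below minus 3 SD of library scores, with starting-brightness B-score within 2 SD, cut at about -4.2 in these data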;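 also: channel flux triggered by added potassium and thallium sulfate stimulus; B-score of peak minus minimum fluorescence over baseline after thallium stimulus; more negative B-score means stronger Kir2.1 block with less thallium influx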
Target sequence (P35561 whole entry, looked up): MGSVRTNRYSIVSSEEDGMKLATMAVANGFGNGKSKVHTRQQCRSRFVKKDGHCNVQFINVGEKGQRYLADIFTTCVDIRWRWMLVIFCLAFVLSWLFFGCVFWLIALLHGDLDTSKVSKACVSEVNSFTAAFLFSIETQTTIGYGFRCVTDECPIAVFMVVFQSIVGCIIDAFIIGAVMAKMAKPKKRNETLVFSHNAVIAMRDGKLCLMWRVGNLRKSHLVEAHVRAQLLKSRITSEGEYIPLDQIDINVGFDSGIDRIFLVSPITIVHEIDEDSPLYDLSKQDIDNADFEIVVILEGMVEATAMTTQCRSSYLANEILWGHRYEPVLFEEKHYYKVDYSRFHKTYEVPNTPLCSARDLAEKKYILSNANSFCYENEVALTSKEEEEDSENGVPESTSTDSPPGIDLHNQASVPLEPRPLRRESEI
hERG protect – shields human hERG channel from block by proarrhythmic agents | Q12809 | CHO-hERG, FluxOR thallium flux, dofetilide IC70 present | activation (rescue from dofetilide block), less the hit threshold, % at 10 µM | actives 0.51% (n = 310,000);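 active = activation above the mean of controls blocked by dofetilide plus 5 SD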;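 also: thallium influx through hERG after potassium depolarization seen as dye fluorescence rise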
KCNQ1 pot – potentiates or activates the human KCNQ1 potassium channel. P51787. CHO-K1 KCNQ1, thallium flux FluxOR fluorescence; active compounds read high. B-score at 10 µM. actives 0.35% (n = 310,000);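 active = fluorescence ratio B-score, a plate-corrected score, at least three library SD, with initial intensity B-score within 5 SD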
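System: Stable KCNQ1 CHO-K1 line | Incubation: 90 min dye loading and 20 min compound exposure, both at room temperature | Measure: Ratio B score | Medium: Assay buffer for compound exposure, DMSO matched across wells | Compound dosing: Single-concentration screen | Probe or stimulus: K+/Tl+ depolarizing stimulus | Measured by: Kinetic FluxOR fluorescence, 10 s baseline plus 110 s post-stimulus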
KCNK9 block conf – confirmation of human KCNK9 potassium channel inhibitors. HEK293 KCNK9 cells, FluxOR thallium flux fluorescence. inhibition, % at 10 µM. shares compounds with KCNK9 inh. actives 43% (n = 4,900). AID 492992;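 active = thallium signal inhibited by more than 5 SD of the compound-free buffer control wells, on both duplicate plates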;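 also: 0% = assay buffer control wells without compound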
Kir21 sel – selectivity of KCNK9 modulators against mouse Kir2.1; shares compounds with KCNK9 inh; Kir2.1 cells, FluxOR thallium flux fluorescence; inhibition, % at 10 µM; actives 4% (n = 4,900); AID 492993;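 active = thallium signal drop more than 5 SD beyond the mean of the no-compound control wells, seen in both duplicate plates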;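 also: signal is fluorescence rise after thallium addition divided by baseline fluorescence; plate controls were assay buffer only for no effect and full block by chlorpromazine control for full effect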
KCNK9 uninduced – second check of KCNK9 modulator effects in non-induced HEK293 cells | inhibition, % at 10 µM | shares compounds with KCNK9 inh | actives 40% (n = 4,900) | AID 492997 | FluxOR thallium flux;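 active = thallium signal drop beyond 5 SD of the untreated control mean, on both duplicate plates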;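 also: plate controls were buffer only IC0 wells for no effect and SID17386958 at its maximal inhibitory level for full effect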
* = called active by the depositor; i = inactive; nt = not tested or not shown. In the library only some 3.7% were active in any assay of this set; here they are far more common.

SMILES	KCNK3 inh	KCNK9 inh	KCNQ1 block	Kir21 inh	hERG protect	KCNQ1 pot	KCNK9 block conf	Kir21 sel	KCNK9 uninduced
CC(=O)Oc1ccc2oc(-c3ccccc3)c(C(N)=O)c2c1	nt	i	i	-0.19	-4	i	nt	nt	nt
CC(C)c1ccc(/C=C/C(=O)NCCCc2ccccc2)cc1	i	i	6*	-1.1	-5	i	i	i	i
Oc1ccc(Br)cc1/C=N/n1c(-c2ccccc2)n[nH]c1=S	i	i	i	1.2	-12	i	nt	nt	nt
O=S(=O)(Nc1ccc2c(c1)OCO2)c1ccc(F)c(F)c1	i	nt	nt	nt	nt	nt	nt	nt	nt
c1cc2c(cc1Nc1nc(-c3ccc4c(c3)OCO4)cs1)OCCO2	i	i	i	0.1	-13	i	nt	nt	nt
CCC(C)C(=O)Nc1nc(C)c(-c2csc(Nc3cc(OC)ccc3OC)n2)s1 (stereo not drawn)	i	-11*	i	0	-26	i	40%*	i	27%*
Cn1cc(CN2CCC(O)CC2)c(-c2ccc(Oc3ccccc3)cc2)n1	i	i	i	-0.11	-9	i	nt	nt	nt
Cc1cc(C)n2nc(CC(=O)NNC(=O)COc3ccccc3)nc2n1	i	i	i	-0.87	-2	i	nt	nt	nt
Clc1ccc(-c2nnc(Sc3nc4ccccc4o3)c3ccccc23)cc1	i	i	i	0.1	-9	i	i	i	i
CCN(CC)CC#CCC(O)(c1ccccc1)c1ccccc1	i	i	i	-1.7	-20	i	nt	nt	nt
COCc1c(C(=O)OCC(=O)c2c(N)n(CC(C)C)c(=O)n(C)c2=O)oc2ccccc12	i	i	i	0.02	-5	i	nt	nt	nt
CS(=O)(=O)c1ccc(-c2sc3ccccc3c2C(=O)N2CCN(c3ccc(F)cc3)CC2)cc1	i	nt	nt	nt	nt	nt	nt	nt	nt
Cc1sc(NC(=O)C2CCCCC2)c(C#N)c1-c1ccccc1	i	i	i	1.1	-10	i	i	i	i
Cc1ccccc1NC(=O)Cc1nc(COC(=O)CNS(=O)(=O)c2cccc(Br)c2)cs1	i	i	i	1.4	-16	i	nt	nt	nt
C#CCCOC(=O)N1C2=NC(C(=O)OC)=C(C(=O)OC)[C@@H]3N(Cc4ccccc4)c4ccccc4[C@]23C[C@H]1C(=O)OC	i	-9.5*	i	0.34	-6	i	51%*	i	34%*
CCOC(=O)c1cnc2c(c(C)nn2CC)c1NCCN1CCOCC1	i	i	i	0.85	-10	i	nt	nt	nt
CN(C1CCCCC1)S(=O)(=O)c1cccc(C(=O)OCC(=O)NC2CCCc3ccccc32)c1 (stereo not drawn)	i	-9.5*	i	1.3	-4	i	56%*	i	i
Cc1ccc(CNC(=O)CSc2nnc3n2CCCCC3)cc1	i	nt	nt	nt	nt	nt	nt	nt	nt
Cc1ccc(NC(=O)CSc2ccccc2)cc1S(=O)(=O)N1CCCCC1	i	nt	nt	nt	nt	nt	nt	nt	nt
Cc1onc(-c2ccccc2)c1C(=O)OCC(=O)NC(=O)c1ccccc1	i	i	i	-0.95	-21	i	nt	nt	nt
CCOC(=O)N/N=C/c1cc(C)n(-c2cccc3ccccc23)c1C	i	-8.3*	i	-1.3	-5	i	48%*	i	36%*
COc1ccc([N+](=O)[O-])cc1NC(=O)C(C)N(C)Cc1ccc(Br)cc1 (stereo not drawn)	i	-8.6*	i	-2.5	-12	i	31%*	i	38%*
CC(C)C1C(=O)CC(c2ccccc2)NC1c1ccccc1 (stereo not drawn)	i	-11*	i	0.13	-5	i	40%*	i	i
C(=N\Nc1nc(N2CCCCCC2)nc(N2CCCCCC2)n1)/c1ccccc1	i	i	i	-0.12	-2	i	nt	nt	nt
Cc1ccc(OCCNC(=O)c2ccc3ccccc3n2)cc1	i	i	i	2.2	-12	i	i	i	i
SMILES	KCNK3 inh	KCNK9 inh	KCNQ1 block	Kir21 inh	hERG protect	KCNQ1 pot	KCNK9 block conf	Kir21 sel	KCNK9 uninduced
CN(C)/C=C/C(=O)c1ccn(S(=O)(=O)c2ccccc2)c1	i	i	i	1.2	-6	i	nt	nt	nt
COc1ccccc1NC1=C(Cl)C(=O)N(C2CCCCC2)C1=O	i	-8.5*	i	-0.42	-16	i	58%*	i	29%*
Cc1nc(SCC(=O)NCC2CCCO2)c2c(C)c(C)sc2n1 (stereo not drawn)	i	nt	nt	nt	nt	nt	nt	nt	nt
CCOC(=O)c1cccc(COC(=O)c2cccc(-c3nnc(-c4ccccc4)o3)c2)c1	i	-19*	i	-0.08	-17	i	68%*	i	24%*
O=C(CSc1nc2ccc(Nc3nc(N4CCOCC4)nc(N4CCOCC4)n3)cc2s1)Nc1ccccc1Cl	i	i	i	-0.07	-10	i	nt	nt	nt
Cc1cc(S(=O)(=O)N2CCN(Cc3ccccc3)CC2)c(C)s1	i	i	i	-2.1	-9	i	i	i	i
Cc1ccc(C)n1-c1nn(S(=O)(=O)c2cccc(C(F)(F)F)c2)c2cccc(F)c12	i	-14*	i	0.4	0	i	60%*	i	30%*
CC(C)(C)c1ccc(C(=S)N2CCN(c3ccccc3)CC2)cc1	i	i	6*	0.39	-8	i	i	i	i
NC(=O)CSc1nccn1Cc1ccccc1	i	i	i	-1.1	-12	i	nt	nt	nt
CCOC(=O)/C(=C/c1c2ccccc2cc2ccccc12)NC(=O)c1ccccc1	-11*	-16*	i	-0.03	-7	i	58%*	i	39%*
CCC(=O)N1CCc2cc(S(=O)(=O)Nc3ccccc3C)ccc21	i	i	i	0.05	-4	i	nt	nt	nt
